Source: ChEMBL document CHEMBL1944609, “Niphatenones, glycerol ethers from the sponge Niphates digitalis block androgen receptor transcriptional activity in prostate cancer cells: structure elucidation, synthesis, and biological activity” (J Med Chem, 2012)
Active and inactive are the calls of the source. No cut-off for these calls is given here.

Key:
[1] = biological target: T1, Androgen receptor (Homo sapiens) (UniProt P10275); assay: Antagonist activity at androgen receptor in human LNCAP cells transfected with p6.1-luciferase assessed as inhibition of R1881-induced transcriptional activity at 7 uM pretreated 1 hr prior to R1881 addition measured after 48 hrs by luciferase reporter gene assay; type: functional, cell-based
T1 sequence (whole entry): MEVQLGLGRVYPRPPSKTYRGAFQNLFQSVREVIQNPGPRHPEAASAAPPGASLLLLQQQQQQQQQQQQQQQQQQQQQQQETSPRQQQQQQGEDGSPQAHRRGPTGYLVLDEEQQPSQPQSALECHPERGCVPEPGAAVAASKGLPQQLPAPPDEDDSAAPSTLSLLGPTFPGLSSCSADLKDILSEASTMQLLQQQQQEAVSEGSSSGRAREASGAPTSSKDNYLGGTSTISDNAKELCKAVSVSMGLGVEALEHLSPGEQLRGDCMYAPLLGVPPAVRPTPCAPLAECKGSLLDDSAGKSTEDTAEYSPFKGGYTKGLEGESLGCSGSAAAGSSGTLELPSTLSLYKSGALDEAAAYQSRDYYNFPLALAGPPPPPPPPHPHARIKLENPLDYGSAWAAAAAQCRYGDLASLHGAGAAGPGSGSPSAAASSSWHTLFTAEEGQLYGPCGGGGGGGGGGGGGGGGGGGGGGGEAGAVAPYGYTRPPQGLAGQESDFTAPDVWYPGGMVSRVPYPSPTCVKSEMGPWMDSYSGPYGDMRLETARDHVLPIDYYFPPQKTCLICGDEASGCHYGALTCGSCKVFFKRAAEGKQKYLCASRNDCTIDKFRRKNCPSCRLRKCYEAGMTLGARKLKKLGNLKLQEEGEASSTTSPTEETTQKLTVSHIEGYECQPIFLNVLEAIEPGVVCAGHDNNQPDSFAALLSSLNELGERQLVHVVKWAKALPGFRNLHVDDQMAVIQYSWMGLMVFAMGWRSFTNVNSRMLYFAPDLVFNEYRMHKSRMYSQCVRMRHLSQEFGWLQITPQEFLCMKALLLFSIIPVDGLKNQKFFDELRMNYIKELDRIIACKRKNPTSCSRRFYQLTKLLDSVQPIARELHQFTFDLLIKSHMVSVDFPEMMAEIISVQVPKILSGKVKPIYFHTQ
Procedure, shortened: (§1)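 LNCaP cells were transfected using lipofectin in serum-free, phenol red-free medium with PSA (6.1 kb) luciferase (0.5 μg/well) plus empty vector (1 μg/well) for 24 h. Cells were then given a 1 h compound pretreatment before R1881 was added. After 48 h, luciferase was read and normalized to Bradford protein, expressed as % of the R1881 + DMSO vehicle maximum. Data are mean ± SD of three experiments, each in triplicate.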

LNCaP = assay: Antiproliferative activity against R1881-stimulated human LNCAP cells expressing androgen receptor at 14 uM treated 1 hr before R1881 addition measured after 72 hrs by BrdU incorporation assay; type: functional, cell-based
Procedure, shortened: (§2)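 LNCaP cells were seeded for 24 h in phenol red-free RPMI 1640 with 0.5% FBS and penicillin/streptomycin, then pretreated for 1 h before 0.1 nM R1881. After 72 h, BrdU was added for 2 h, then cells were fixed and incubated with anti-BrdU-POD for 1.5 h; absorbance was read at 570 nm. Data are mean ± SD of three experiments, 6 technical replicates each, analyzed by Student's t test versus R1881.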

PC-3 = assay: Antiproliferative activity against androgen receptor deficient human PC3 cells at 14 uM after 24 hrs by BrdU incorporation assay; type: functional, cell-based
Procedure, shortened: as §2, with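 “PC3” for “LNCaP”, “red DMEM” for “red-free RPMI 1640”, “5%” for “0.5%”, “and cultured 24 h.” for “before 0.1 nM R1881. After 72 h,”, “test.” for “test versus R1881.”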

[2] = biological target: T1, Androgen receptor (Homo sapiens); assay: Binding affinity to AF1 region of N-terminus domain androgen receptor at 20 uM after 50 mins by coomassine blue staining based SDS-PAGE analysis
Procedure, shortened: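 Recombinant AR AF1 (purified by Ni2+-agarose, then size exclusion) at 10 μM was incubated on ice for 50 min with 20 μM alkyne probe in DMSO, or DMSO alone. The reaction was then diluted in half and click-labeled with 10 μM fluorescein azide, 0.1 mM ascorbate and 0.1 mM Cu(II)-TBTA for 30–40 min at RT. Labeling of the AF1 band was read as fluorescence on SDS-PAGE.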

[3] = biological target: T1, Androgen receptor (Homo sapiens); assay: Antagonist activity at androgen receptor in human LNCAP cells transfected with p6.1-luciferase assessed as inhibition of R1881-induced transcriptional activity at 3.5 uM pretreated 1 hr prior to R1881 addition measured after 48 hrs by luciferase reporter gene assay; type: functional, cell-based; procedure, shortened: as §1

Compound	inhibition [1]	also measured
CCCCCCCCCCCCC(=O)/C=C/CCCCC[C@H](O)CO	Active	–
CCCCCCCCCCCCC(=O)/C=C/CCCOC[C@H](O)CO	Active	Activity (LNCaP): Active; Activity (PC-3): inactive
C#CCOC[C@@H](O)COCCC/C=C/C(=O)CCCCCCCCCCCC	Active	Activity [2]: Active
CCCCCCCCCCCCC(=O)CCCCCOC[C@H](O)CO	Active	–
CCCCCCCCCCCCC(=O)/C=C/CCCOC[C@@H](O)COCCOCCOCCO	Active	–
CCCCCCCCCCCCC(=O)/C=C/CCCOC[C@@H](O)CO	50%	Activity (LNCaP): Active; Activity (PC-3): inactive
CC(=O)/C=C/CCCOC[C@H](O)CO	inactive	–
CCCCCCCCCCCCC(=O)/C=C/CCCOC[C@@H](O)CCl	Active	–
CCCCCCCCCCCCCCCCCC(=O)/C=C/CCCOC[C@H](O)CO	–	inhibition [3]: Active
CCCCCCCCCCC/C=C/C(=O)CCCCOC[C@H](O)CO	Active	–
CCCCCCCCCCCCC(=O)/C=C/CCCOC[C@H]1CO1	Active	–
CCCCCCCCCCCCC(=O)/C=C/CCCOC[C@@H]1COC(C)(C)O1	Active	–
CCCCCCCCCCC/C=C/C(=O)CCCCOC[C@@H](O)CO	inactive	–
